Four molecules from ChEMBL document CHEMBL1157670, “Total synthesis and cytotoxicity evaluation of all ochratoxin A stereoisomers” (Bioorg Med Chem, 2010) can be followed below.

In one test the test system is HepG2. The experiment in a line: Cytotoxicity against human HepG2 cells after 48 hrs by WST8 assay. In kind it is functional, cell-based.
Details: not given
The procedure, abridged: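 Hep G2 cells grown in DMEM + 10% FCS (37 °C, 8.5% CO2), seeded 4×10^3/well for 48 h, then 24 h serum-free at ~80% confluence. Compound from 1 mM methanol stock, 10 nM–50 µM, 48 h, serum-free; solvent controls. Then WST-8 for 1 h at 37 °C, absorbance 450 nm, normalized to untreated control. Triplicate, three independent passages (n = 9).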
On the technique in general: Formazan colour is commonly taken as a measure of viable cells.
As for `C[C@@H]1Cc2c(Cl)cc(C(=O)N[C@@H](Cc3ccccc3)C(=O)O)c(O)c2C(=O)O1` [3R14S-OCHRATOXIN A], the Activity result was “Dose-dependent effect”.
As to `C[C@H]1Cc2c(Cl)cc(C(=O)N[C@H](Cc3ccccc3)C(=O)O)c(O)c2C(=O)O1` [3S14R-OCHRATOXIN A], the Activity result is “Dose-dependent effect”.
Turning to `C[C@H]1Cc2c(Cl)cc(C(=O)N[C@@H](Cc3ccccc3)C(=O)O)c(O)c2C(=O)O1` [3S14S-OCHRATOXIN A], the Activity result was “Dose-dependent effect”.
As to `C[C@@H]1Cc2c(Cl)cc(C(=O)N[C@H](Cc3ccccc3)C(=O)O)c(O)c2C(=O)O1` [3R14R-OCHRATOXIN A], the Activity result is “Dose-dependent effect”.

Still in this test, the particulars now being: HepG2, 48 h.
Usually IC50 stands for the concentration needed to halve the response being measured. A low value points to greater potency in that assay. For the molecule `C[C@@H]1Cc2c(Cl)cc(C(=O)N[C@@H](Cc3ccccc3)C(=O)O)c(O)c2C(=O)O1` [3R14S-OCHRATOXIN A], the midpoint of inhibition, the IC50, lay at 300 nM.
Same read-out and setting: the figure for `C[C@H]1Cc2c(Cl)cc(C(=O)N[C@H](Cc3ccccc3)C(=O)O)c(O)c2C(=O)O1` [3S14R-OCHRATOXIN A] is 5000 nM; for `C[C@H]1Cc2c(Cl)cc(C(=O)N[C@@H](Cc3ccccc3)C(=O)O)c(O)c2C(=O)O1` [3S14S-OCHRATOXIN A] it is 400 nM.
`C[C@@H]1Cc2c(Cl)cc(C(=O)N[C@H](Cc3ccccc3)C(=O)O)c(O)c2C(=O)O1` [3R14R-OCHRATOXIN A] returned an IC50 of 3200 nM.

In a further test the test system is HepG2. The experiment in a line: Induction of apoptosis in human HepG2 cells assessed as caspase 3 activation after 24 hrs by fluorescence assay. Format: functional, cell-based. Particulars: HepG2, 24 h. The procedure, abridged: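 Hep G2 cells seeded 2×10^4/well and made serum-free as for the other assays. Compound given at 10 nM–50 µM (1 mM methanol stock) for 24 h. Lysed on ice in 0.1% Triton X-100 buffer, pH 7.5, then centrifuged. Supernatant incubated 1 h at 37 °C with 8 µM DEVD-AFC in PIPES/CHAPS/DTT buffer. AFC fluorescence (ex 400/em 505 nm) quantified against an AFC standard and normalized to BCA protein. n = 9.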
By EC50 is commonly meant the concentration needed to bring the measured effect to its halfway point. Take `C[C@@H]1Cc2c(Cl)cc(C(=O)N[C@@H](Cc3ccccc3)C(=O)O)c(O)c2C(=O)O1` [3R14S-OCHRATOXIN A]: the EC50 worked out at 60 nM.
For `C[C@H]1Cc2c(Cl)cc(C(=O)N[C@H](Cc3ccccc3)C(=O)O)c(O)c2C(=O)O1` [3S14R-OCHRATOXIN A], the EC50 came to 3800 nM.
In the case of `C[C@H]1Cc2c(Cl)cc(C(=O)N[C@@H](Cc3ccccc3)C(=O)O)c(O)c2C(=O)O1` [3S14S-OCHRATOXIN A], the EC50 came to 80 nM.
For the molecule `C[C@@H]1Cc2c(Cl)cc(C(=O)N[C@H](Cc3ccccc3)C(=O)O)c(O)c2C(=O)O1` [3R14R-OCHRATOXIN A], the EC50 is greater than 10000 nM.

The next test has as its system HepG2. The experiment in a line: Cytotoxicity against human HepG2 cells assessed as LDH release after 48 hrs by microplate reader method. In kind it is functional, cell-based.
Details: not given
The procedure, abridged:
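Hep G2 cells in DMEM/10% FCS, seeded 2×10^4/well, switched to serum-free after 48 h at ~80% confluence. After 24 h, compound added at 10 nM–50 µM (1 mM methanol stock) for 48 h. Cells lysed on ice with 1% Triton X-100 Tris buffer. Lysate and medium LDH read kinetically as NADH loss ([…], 10 mM pyruvate, HEPES pH 7.0) at 340 nm over 60 min at 37 °C. Released vs total LDH normalized to positive and negative controls. n = 9.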
In general terms: Release of lactate dehydrogenase indicates damage to the cell membrane.
On to `C[C@@H]1Cc2c(Cl)cc(C(=O)N[C@@H](Cc3ccccc3)C(=O)O)c(O)c2C(=O)O1` [3R14S-OCHRATOXIN A], for which the Activity entry was “Dose-dependent effect”.
Take `C[C@H]1Cc2c(Cl)cc(C(=O)N[C@H](Cc3ccccc3)C(=O)O)c(O)c2C(=O)O1` [3S14R-OCHRATOXIN A]: the Activity entry was “Dose-dependent effect”.
The same measure, in the same setting: to `C[C@H]1Cc2c(Cl)cc(C(=O)N[C@@H](Cc3ccccc3)C(=O)O)c(O)c2C(=O)O1` [3S14S-OCHRATOXIN A] belongs “Dose-dependent effect”; to `C[C@@H]1Cc2c(Cl)cc(C(=O)N[C@H](Cc3ccccc3)C(=O)O)c(O)c2C(=O)O1` [3R14R-OCHRATOXIN A], “Dose-dependent effect”.
